Laboratory results taken from ChEMBL document CHEMBL3124867, “Hepatitis C replication inhibitors that target the viral NS4B protein” (J Med Chem, 2014).

Tests used:
[1] = Toxicity in po dosed PXB mouse assessed as induction of metabolism administered bid every 12 hrs for 7 days; type: organism-based; conditions: in vivo
Outline: (§1)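 Repeat-dose tolerability study in uninfected PXB mice, run before HCV infection. The test agent was given orally as a phosphate prodrug at 10 and 30 mg/kg b.i.d. for 7 days. Plasma exposure of the parent drug was followed over the course, and liver tissue was taken 12 h after dosing on day 7.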

Mus musculus [2] = assay: AUC (0 to 12 hrs) in PXB mouse assessed as 4-(3-chloro-6-cyclopropyl-8-(trifluoromethyl)imidazo[1,2-a]pyridine-2-carbonyl)-1-((trans)-4-hydroxycyclohexyl)piperazin-2-one level at 30 mg/kg, po; type: ADME, organism-based, Plasma; design: time < 12 hr, dose 30 mg/kg, route oral; conditions: in vivo
Outline: (§2)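 Single oral dose of the phosphate prodrug at 10 or 30 mg/kg to uninfected PXB mice (n = 3/group). Plasma levels of the parent drug were followed over 12 h, and AUC0−12h was calculated for the parent.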

Liver = assay: Drug uptake in PXB mouse liver assessed as 4-(3-chloro-6-cyclopropyl-8-(trifluoromethyl)imidazo[1,2-a]pyridine-2-carbonyl)-1-((trans)-4-hydroxycyclohexyl)piperazin-2-one level at 10 to 30 mg/kg, po bid every 12 hrs for 7 days measured 12 hrs post last dose; type: ADME, organism-based; design: dose 10-30 mg/kg, route oral; conditions: in vivo
Outline: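 Uninfected PXB mice were given the prodrug orally at 10 or 30 mg/kg b.i.d. for 7 days. Liver tissue was taken 12 h after the day-7 dose and the level of parent drug in liver was measured relative to plasma.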

Mus musculus [3] = assay: AUC (0 to 12 hrs) in PXB mouse assessed as 4-(3-chloro-6-cyclopropyl-8-(trifluoromethyl)imidazo[1,2-a]pyridine-2-carbonyl)-1-((trans)-4-hydroxycyclohexyl)piperazin-2-one level at 10 mg/kg, po; type: ADME, organism-based, Plasma; design: time < 12 hr, dose 10 mg/kg, route oral; conditions: in vivo; outline: as §2
Hepatitis C virus [4] = assay: Antiviral activity against wild-type Hepatitis C virus genotype 1a infected in PXB mouse assessed as log reduction in viral mRNA titer at 10 to 30 mg/kg, po bid every 12 hrs for 7 days measured after 12 hrs relative to control; type: functional, Hepacivirus hominis, subtype 1a; conditions: dose mg/kg 10-30
Outline: (§3)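 PXB mice infected with wild-type HCV genotype 1a virus were dosed orally b.i.d. 5−8 weeks after infection with the phosphate prodrug of the lead (10 or 30 mg/kg) for 7 days, n = 4/group. A non-nucleoside NS5B inhibitor at 100 mg/kg b.i.d. served as positive control. Read-out was HCV viral RNA titer (viral load) over the course of treatment.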

Hepatitis C virus [5] = assay: Antiviral activity against wild-type Hepatitis C virus genotype 1a infected in po dosed PXB mouse assessed as log reduction in viral mRNA titer administered bid every 12 hrs for 7 days measured on day 7 relative to control; type: functional, organism-based; conditions: Hepacivirus hominis; subtype 1a
Outline: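 PXB mice were infected with HCV genotype 1a wild-type virus and treated 5−8 weeks later (n = 4/group). Oral dosing b.i.d. for 7 days: prodrug at 10 or 30 mg/kg, or positive control at 100 mg/kg. Serum HCV RNA titers (viral load) were followed over the course of dosing.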

Rattus norvegicus = assay: Prodrug conversion in CD rat assessed as 4-(3-chloro-6-cyclopropyl-8-(trifluoromethyl)imidazo[1,2-a]pyridine-2-carbonyl)-1-((trans)-4-hydroxycyclohexyl)piperazin-2-one level at 300 mg/kg, po; type: ADME, organism-based; design: dose 300 mg/kg, route oral; conditions: in vivo
Outline: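 CD rats were given a single oral dose of 300 mg/kg of parent suspension or of prodrug. Plasma was assayed for the parent drug and for uncleaved prodrug.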

Hepatitis C virus [6] = assay: Antiviral activity against wild-type Hepatitis C virus genotype 1a infected in PXB mouse assessed as log reduction in viral mRNA titer at 10 to 30 mg/kg, po bid every 12 hrs for 7 days measured on day 4 relative to control; type: functional, Hepacivirus hominis, subtype 1a; conditions: dose mg/kg 10-30; outline: as §3
[7] = Aqueous solubility in fasted state simulated intestinal fluid at pH 6.5 by LC/UV analysis; type: physicochemical
[8] = Toxicity in po dosed PXB mouse assessed as compound accumulation administered bid every 12 hrs for 7 days; type: organism-based; conditions: in vivo; outline: as §1

With `O=C(c1nc2c(C(F)(F)F)cc(C3CC3)cn2c1Cl)N1CCN([C@H]2CC[C@H](OP(=O)(O)O)CC2)C(=O)C1` as the compound, how does the MTD at 7 days [1] read?
Its MTD at 7 days is 30 mg/kg.

And the AUC (Mus musculus [2])?
The AUC was 66 µg·h/mL.

What about the Drug uptake (Liver) of the same compound?
Its Drug uptake is “Active”.

What about the AUC (Mus musculus [3]) of the same compound?
The AUC was 15 µg·h/mL.

What about the FC (Hepatitis C virus [4]) of the same compound?
The FC was 1.

What about the Activity (Hepatitis C virus [5]) of the same compound?
Its Activity is “Dose-dependent effect”.

What about the Stability (Rattus norvegicus) of the same compound?
Its Stability is “Unstable”.

And the FC (Hepatitis C virus [6])?
Its FC is 4.

What about the solubility [7] of the same compound?
The solubility was greater than 1000 µg/mL.

And the MTD at 7 days [8]?
Its MTD at 7 days is 10 mg/kg.
